Source: PubChem (several laboratories)
MC4R ag barr: agonists of human melanocortin 4 receptor (MC4R) beta-arrestin | P32245 | U2OS MC4R beta-arrestin complementation, luminescence; percent of melanotan II response, DMSO zero | activation, % at 8.9 µM | 360,000 tested, 0.98% active | AID 540308;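 active means activation above a per-plate cutoff, the mean activation of sample wells on that plate plus 3 SD, cut at about 8% in these data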
Target sequence (P32245 whole entry, looked up): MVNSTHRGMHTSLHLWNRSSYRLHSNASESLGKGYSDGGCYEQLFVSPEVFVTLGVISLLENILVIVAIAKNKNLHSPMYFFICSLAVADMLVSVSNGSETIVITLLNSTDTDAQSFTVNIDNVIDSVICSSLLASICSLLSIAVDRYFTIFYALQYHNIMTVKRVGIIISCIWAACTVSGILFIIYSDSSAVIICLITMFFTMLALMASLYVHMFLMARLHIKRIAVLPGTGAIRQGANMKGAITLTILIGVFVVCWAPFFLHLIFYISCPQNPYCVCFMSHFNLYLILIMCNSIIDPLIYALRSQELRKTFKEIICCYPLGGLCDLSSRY
ATG4B inhibitor: ATG4B (human) cysteine protease inhibition | Q9Y4P1 | ATG4B cleavage of LC3-PLA2, NBD-HPC fluorescence, 1 h | inhibition, % at 8.33 µM | 340,000 tested, 0.51% active; in the data active means inhibition above about 40%
MPTP inh: blocks calcium-induced mitochondrial swelling; isolated mouse mitochondria, Ca2+ swelling absorbance, 30 min; inhibition, % at 10 µM; AID 602449; 360,000 tested, 1.4% active;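 active means inhibition of 50% or more, scaled per plate between neutral and stimulator controls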;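 further: 0% = DMSO wells given calcium and 100% = 1 mM EGTA wells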
SMARCA2 activ: SMARCA2 function activation, primary screen. MG213 cells, MMTV-luciferase reporter, dexamethasone, overnight. activation, % at 9.1 µM. 370,000 tested, 1% active; in the data active means activation above about 7.8%;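 further: 0% = vehicle wells and 100% = reference activator wells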
MC4R antag cAMP: antagonists of human melanocortin 4 receptor (MC4R); MC4R-expressing cells, MTII-stimulated cAMP, LANCE TR-FRET; inhibition, % at 6.5 µM; 360,000 tested, 0.48% active;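 active means inhibition above its plate's cutoff, the mean of tested wells on that plate plus 3 SD, cut at about 29% in these data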;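 further: 0% = Melanotan II alone and 100% = Melanotan II plus saturating MCL0020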
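Material: human MC4R-expressing U2OS cells. Probe or stimulus: Melanotan II challenge. Dosing: 6.5 µM single dose. Times: 30-min compound, 1-h challenge, 1-h detection, room temperature. Technique: TR-FRET with Eu-cAMP and labeled anti-cAMP, 671 nm. Replication: singlicate.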
SMARCA2 act conf: confirmation of SMARCA2 (BRM) function activators; shares compounds with SMARCA2 activ; MG213 cells, MMTV-luciferase with dexamethasone, luminescence, overnight; MG213 cells expressing E1A, Rb sequestered; DMSO wells 0%, reference activator 100%; activation, % at 9.1 µM; 3,500 tested, 30% active; AID 652260;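 active means activation above its plate's cutoff, the mean activation of tested wells plus 3 SD, cut at about 7.9% in these data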
GAL4-VP16 Luc: counter-screen for SMARCA2 activators: GAL4-VP16 luciferase reporter activation | HEK293 GAL4-VP16 pG5luc reporter, luciferase luminescence; scaled: DMSO wells 0%, SAHA wells 100% | 3,500 tested, 41% active | activation, % at 9.1 µM | shares compounds with SMARCA2 activ;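 active means activation above the solvent-only control well mean plus 3 SD, averaged across control plates, cut at about 5.2% in these data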
The depositor's hits bear a star; . = no result shown. In the library only some 4.1% were active in any assay of this set; here they are far more common.

SMILES	MC4R ag barr	ATG4B inhibitor	MPTP inh	SMARCA2 activ	MC4R antag cAMP	SMARCA2 act conf	GAL4-VP16 Luc
Cn1ncc2c(Nc3ccc(O)cc3)nc(Cl)nc21	0	4	-1	18*	-9	5	2
CCC(C)NC(=O)C1CCN(S(=O)(=O)c2ccc3[nH]c(=O)oc3c2)CC1 (stereo unspecified)	.	.	.	-4	.	.	.
O=c1cc(-c2ccccc2)oc2cc(O)c(O)c(O)c12	0	-25	.	8.3*	-13	9.4*	13*
O=C(COC(=O)c1cccs1)c1ccccc1	-3	6	-1	6	-3	.	.
CC(=O)c1sc(NC(=O)CCS(=O)(=O)c2ccc(F)cc2)nc1C	1	.	0	2	-2	.	.
CC(C)NC(=O)C1(C#N)C=C1c1ccccc1 (stereo unspecified)	.	.	2	9.4*	.	3	-1
CN(C)c1ccc2nc3ccc(=[N+](C)C)cc-3sc2c1	-4	1	48	-3	-64	.	.
O=C(COc1ccccc1)NCc1ccco1	0	-2	0	-1	7	.	.
COc1ccc(C(=O)NC(=S)NCC2CCCO2)cc1 (stereo unspecified)	-2	-2	1	11*	-3	2	4
CCN1C(=O)C(=O)N(CC(=O)c2cc(C)n(C3CC3)c2C)C1=O	-3	0	-1	4	9	.	.
NCCN1CCN(S(=O)(=O)c2ccc3c(c2)CCN3C(=O)C2CCC2)CC1	.	.	.	-2	.	.	.
O=C(Nc1ccccc1Cl)c1ccccc1	-1	0	1	8.8*	11	2	5.6*
Cc1cc(NS(=O)(=O)c2ccc(NC(=O)CSc3nnc(-c4ccc(Cl)cc4)n3Cc3ccco3)cc2)nc(C)n1	.	.	.	9.5*	.	-3	-1
O=C(/C=C/c1ccco1)N1CCN(c2ncccn2)CC1	-4	-5	0	8.8*	6	6	6.5*
Cc1ccc(NC(=O)c2cc([N+](=O)[O-])ccc2N2CCOCC2)cc1C	-2	-3	-2	8.1*	7	-5	1
COc1ccccc1/C=C/C(=O)OCC(=O)Nc1ccc(Cl)cn1	0	-1	1	8.9*	5	11*	1
CN1OC[C@@H]2CN3C(=Nc4cc(C(F)(F)F)cc(C(F)(F)F)c4)Sc4ccccc4[C@@H]3C[C@@H]21	.	.	.	-5	.	.	.
CC(=O)OCC(=O)N1CCN(C(=O)C(=O)c2cccc(C(F)(F)F)c2)CC1	.	.	.	-5	.	.	.
CCCCC(=O)N(Cc1ccccc1)c1ccccc1C(=O)Nc1cc(OC)ccc1OC	.	.	.	-6	.	.	.
CN1CCN(c2ccc(-c3cccc(NC(=O)COc4ccccc4)c3)nn2)CC1	1	1	-2	8.4*	12	6	12*
COCC1CCN(C(=O)C2CCC(=O)N(Cc3ccc(Cl)cc3)C2)CC1 (stereo unspecified)	-3	-10	3	8.3*	2	-1	0
O=C1CCC2(CCCCC2)N1CCCO	.	.	.	-2	.	.	.
Cc1ccc(/C=C/C(=O)Nc2nccs2)o1	0	0	0	11*	-8	8.4*	10*
CC(C#N)(Cc1ccccc1)Nc1ccccc1 (stereo unspecified)	0	3	3	10*	17	-2	-1
Cc1ccccc1OCC(=O)NC1=NCCS1	-2	-4	1	9.0*	7	7	12*
SMILES	MC4R ag barr	ATG4B inhibitor	MPTP inh	SMARCA2 activ	MC4R antag cAMP	SMARCA2 act conf	GAL4-VP16 Luc
Cc1nc2ccc([N+](=O)[O-])cc2s1	-1	-3	-3	-3	1	.	.
Cc1cc(O)c(Sc2ncn[nH]2)cc1NS(=O)(=O)c1ccc(Cl)cc1	0	2	0	-2	10	.	.
CCCCc1c(-c2ccccc2OC)ncn1Cc1ccc(C)cc1	.	.	.	-11	.	.	.
CC(CCN1CCC(C(O)(c2ccccc2)c2ccccc2)CC1)Oc1cccc(C(F)(F)F)c1 (stereo unspecified)	.	.	.	-4	.	.	.
Cc1ccc(NC(=O)Cc2noc3ccccc23)nc1	0	0	-3	9.3*	7	7	3
NC(=O)c1cccnc1Nc1cccc([N+](=O)[O-])c1	-4	-8	-2	13*	-13	7.8*	8.6*
Cc1ccc(C(=O)NCc2ccco2)cc1[N+](=O)[O-]	-1	-6	-1	-3	6	.	.
O=C(NCc1ccc2c(c1)CCO2)Nc1ccccc1	2	2	2	8.7*	0	7	5.2*
CCCCCCn1cc(CN2CC=CS2(=O)=O)nn1	.	.	.	-5	.	.	.
CCN1CCN(c2cc(C)c3cc(NC(=O)c4cc(OC)cc(OC)c4)ccc3n2)CC1	-1	-5	1	9.9*	-8	14*	5.5*
COc1ccc(/C=N/NC(=O)OC(C)(C)C)cc1OC	0	-7	-5	8.4*	7	-1	1
O=C(Nc1ccccc1)Nc1nc2ncccn2c1-c1ccc(C(F)(F)F)cc1	.	.	.	-2	.	.	.
O=C(O)c1ccc(N/N=C/c2cc3ccccc3nc2Cl)cc1	0	-8	2	13*	-8	8	12*
CCCCNC(=O)COC(=O)c1c2c(nc3ccccc13)/C(=C\c1cccs1)CC2	3	-7	2	0	26	.	.
CCOC(=O)C1=NN(C(=O)c2ccc(OC)cc2)C(O)(c2ccc(Cl)cc2)C1 (stereo unspecified)	-5	-9	7	1	-7	.	.
O=C(CSc1nnc(-c2ccc(Cl)cc2)n1Cc1ccco1)Nc1ccc(S(=O)(=O)Nc2nccs2)cc1	.	.	.	2	.	.	.
COc1ccc(/C(O)=C2/C(=O)C(=O)N(c3ccccn3)C2c2ccc(F)cc2)cc1 (stereo unspecified)	-1	2	-1	11*	23	1	2
CC(=O)CC1OC(=O)C(Br)=C1NCc1ccccc1 (stereo unspecified)	1	-4	-1	13*	-4	-4	3
COCCNC(=O)COC(=O)/C=C/c1cnc2ccccc2n1	-1	-9	3	12*	7	4	1
Cc1cccc(OCC(=O)Nc2ccncc2)c1	-2	-6	21	-3	-2	.	.
